Source: PubChem BioAssay (The Scripps Research Institute Molecular Screening Center)
M5 antag – blocks acetylcholine activation of human M5 receptor. AID 624040. inhibition, % at 3 µM. 360,000 tested, 0.59% active. P08912. CHO-hM5 cells, Fluo-8 calcium fluorescence, ACh EC80;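 active = inhibition above a per-plate cutoff, the mean of that plate's test compounds plus 3 SD, cut at about 27% in these data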
CHRM4 agonist – agonists of human muscarinic M4 receptor (CHRM4). AID 624127. activation, % at 3 µM. CHO-K1 hM4/Gqi5, Fluo-8 calcium fluorescence; vehicle 0%, full acetylcholine response 100%. 360,000 tested, 0.14% active. P08173;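 active = activation above the run mean over all test wells plus 3 SD, cut at about 32% in these data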;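 also: peak over basal fluorescence ratio per well then scaled between controls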
Target sequence (P08173 whole entry, looked up): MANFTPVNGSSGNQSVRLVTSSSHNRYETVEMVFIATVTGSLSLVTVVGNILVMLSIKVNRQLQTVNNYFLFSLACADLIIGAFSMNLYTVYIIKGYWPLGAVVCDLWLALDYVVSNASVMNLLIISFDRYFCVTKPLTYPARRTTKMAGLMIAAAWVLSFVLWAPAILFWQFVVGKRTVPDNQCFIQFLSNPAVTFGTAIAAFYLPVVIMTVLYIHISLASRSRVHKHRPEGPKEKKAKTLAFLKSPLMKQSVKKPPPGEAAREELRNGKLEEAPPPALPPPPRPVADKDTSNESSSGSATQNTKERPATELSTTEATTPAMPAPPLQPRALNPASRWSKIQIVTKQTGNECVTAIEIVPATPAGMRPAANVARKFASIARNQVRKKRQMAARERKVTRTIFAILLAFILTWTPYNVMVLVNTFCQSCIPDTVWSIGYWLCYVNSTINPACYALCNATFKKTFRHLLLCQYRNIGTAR
M4 PAM – positive allosteric modulators of human muscarinic M4 receptor. P08173. CHO-K1 hM4/Gqi5, Fluo-8 calcium fluorescence, ACh EC20; 0% = ACh EC20, 100% = maximal ACh. activation, % at 3 µM. 360,000 tested, 0.4% active;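 active = activation above its plate's cutoff, the mean activation of sample wells plus 3 SD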
CHRM5 agonist – agonists of human muscarinic M5 receptor (CHRM5); 360,000 tested, 0.19% active; activation, % at 3 µM; P08912; CHO-K1 hM5 cells, Fluo-8 calcium fluorescence; 0% DMSO wells, 100% maximal acetylcholine response; AID 624037;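 active = activation above the run's mean over test compounds plus 3 SD, cut at about 23% in these data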;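 also: signal is peak over basal fluorescence ratio across the kinetic read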
CHRM4 antagonist – blocks acetylcholine activation of human M4 receptor. CHO-hM4 cells, ACh EC80, Fluo-8 calcium fluorescence. P08173. 360,000 tested, 0.73% active. AID 624125. inhibition, % at 3 µM;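 active = inhibition above its plate's cutoff, the mean inhibition of sample wells plus 3 SD, cut at about 27% in these data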
M5 PAM – CHRM5 positive allosteric modulation; P08912; CHO-K1 hM5, Fluo-8 calcium, ACh EC20 PAM; 0% = ACh EC20, 100% = ACh EC100; activation, % at 3 µM; 360,000 tested, 0.3% active;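 active = activation above the run cutoff, the mean activation of all test compounds plus 3 SD, cut at about 18% in these data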
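Test system: CHO-K1 hM5 cells / Doses: single-point, 3 µM nominal / Times: Post-acetylcholine fluorescence recording 140 s / Technique: Fluo-8 calcium fluorescence / Measure: Max/basal fluorescence ratio as % of EC20–EC100 ACh window / Benchmarks: low control EC20 acetylcholine (0%), high control EC100 acetylcholine (100%) / Replicates: one well per compound, no replicates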
Numbers stand for hits; – = inactive. This is a sample that favours compounds with a hit; in the whole collection about 1.8% have one here.

SMILES	M5 antag	CHRM4 agonist	M4 PAM	CHRM5 agonist	CHRM4 antagonist	M5 PAM
COc1ccc(N=C2C(=O)N3c4c(cccc42)C(C)=CC3(C)C)cc1	–	–	–	29	–	–
COC(=O)CCCn1cc(CN2CC(N3CCN(CCN(C)C)CC3)CS2(=O)=O)nn1 (stereo not drawn)	–	–	–	–	–	–
O=C(O)C1CCCN1S(=O)(=O)c1cccc(S(=O)(=O)N2CCCC2C(=O)O)c1 (stereo not drawn)	–	–	–	–	32.3	–
CC(=O)OCCNc1cc(Sc2nc3ccccc3[nH]2)c2nonc2c1[N+](=O)[O-]	–	–	–	–	41	–
NS(=O)(=O)c1ccc(CCNC(=O)CCCCCn2c(=S)[nH]c3ccc(Br)cc3c2=O)cc1	27.1	–	–	–	–	–
O=C(CN1CCN(c2ccccc2F)CC1)c1c[nH]c2ccccc12	–	–	–	–	–	20.5
CC(C)C[C@H](NC(=O)c1nc[nH]c1C(=O)NCCCCCNC(=O)OC(C)(C)C)C(=O)OC(C)(C)C	–	–	–	–	49.7	–
CCc1nc2ccc(C(=O)N3CCN(C(=O)c4ccco4)CC3)cn2c1N(C)C(=O)Nc1ccccc1OC	–	–	–	–	–	–
O=C(CSc1ccc(-c2ccccn2)nn1)c1ccccc1	–	–	–	–	–	–
COc1ccc(C(C)NC(=O)Cc2ccc(Br)cc2)cc1 (stereo not drawn)	–	37.3	–	–	–	–
Cc1ccc2nc(CCCc3nc4ccc(C)cc4[nH]3)[nH]c2c1	–	–	–	–	–	–
CC(C)CC(NC=C1C(=O)OC(C)(C)OC1=O)C(=O)O (stereo not drawn)	–	–	20.8	–	–	–
Cc1ccc(S(=O)(=O)Nc2ccccc2C(=O)Nc2nc(-c3ccc(F)cc3)cs2)cc1	37.8	–	–	–	–	–
O=C(NCCCO)c1nnc(Cc2c(F)cccc2Cl)o1	–	–	29	–	–	–
CCC(C)N(C(=O)CN1C(=O)NC2(CCc3ccccc32)C1=O)C1CCS(=O)(=O)C1 (stereo not drawn)	–	–	–	–	–	–
Cc1nc2nc(SCC(=O)NCCCN3CCCCCC3)nn2c(C)c1Cc1ccccc1Cl	–	–	–	–	51	–
CCN(CC)CC#CCC(C)(c1ccccc1)c1ccccc1	–	–	–	–	63.3	–
COc1ccc(C2Oc3ccccc3N2C(C)=O)cc1 (stereo not drawn)	–	–	–	–	31	–
Cc1cc(C)nc(NS(=O)(=O)c2ccc(NC(=O)CSc3nc4ccccc4[nH]3)cc2)n1	–	–	–	–	–	–
Cc1ccc(C(=O)Nc2cc(C)nn2CCC#N)cc1	–	–	–	–	–	–
Cc1ccc(C(=O)OCN2C(=O)c3ccccc3C2=O)o1	–	–	22	–	–	–
C=CCNS(=O)(=O)c1cc2c3c(c1)CCN3C(=O)CC2	–	–	–	–	–	–
Cc1ccc(NC(=S)NC(=O)c2ccc(-c3ccc(Cl)cc3)o2)c(O)c1	–	–	–	–	–	–
COc1cc(NC(=O)COc2ccc(-n3ccnc3)cc2)cc(OC)c1	–	–	–	–	–	–
Cc1c(N2C(=O)C3C4C=CC(C4)C3C2=O)c(=O)n(-c2ccccc2)n1C (stereo not drawn)	–	–	–	–	–	–
SMILES	M5 antag	CHRM4 agonist	M4 PAM	CHRM5 agonist	CHRM4 antagonist	M5 PAM
COc1ccc(C(=O)/C=C2/C(=O)Nc3ccccc32)c(OC)c1	–	–	–	–	29.2	–
O=C(Cc1ccc(Cl)cc1)Nc1ccc(Cl)cn1	–	–	–	–	–	21
Cc1cccc(NC(=O)CCc2ccccc2)c1C	–	–	–	–	–	26
C#CC[N+](C)(C)CCCCCCCCCCCC	–	–	–	–	52.9	–
OC[C@H]1O[C@@H](c2nc(-c3ccc4[nH]ccc4c3)no2)[C@H](O)[C@@H](O)[C@H]1O	–	–	16	–	–	–
COc1ccc(CC(=O)NC(=S)Nc2cccc(CO)c2)cc1	–	–	–	31	–	–
CCCNC(=S)Nc1cccc(C(F)(F)F)c1	–	–	–	–	–	–
Oc1cnn(-c2ccccc2)c1	–	–	31	–	–	–
c1ccc(CCCN2CCOCC2)cc1	–	–	17.2	–	–	–
S=C(NCc1ccccc1)Nc1ccc(Cl)cc1	–	–	–	–	–	–
Cc1ccc(CC2(OCCN(C)C)CCC(C(C)(C)C)CC2)cc1 (stereo not drawn)	–	–	–	–	–	–
CC(=O)N1CCN(c2ccc(NCc3ccc4c(c3)OCO4)cc2)CC1	–	–	23	–	–	–
COC(=O)CSc1nnc([C@H](Cc2ccccc2)NC(=O)OC(C)(C)C)o1	–	–	–	–	–	–
C=CC[C@@H](CC(=O)NCCO)C(=O)N[C@@H](C)COC(=O)[C@@H](CC=C)Cc1ccc(F)cc1	–	–	–	–	–	–
CCOC(=O)Cc1csc(SCC(=O)NC2CCC(C)CC2)n1 (stereo not drawn)	–	–	19.6	–	–	–
O=C(CCc1nc2ccccc2c(=O)[nH]1)N1CCCc2ccccc21	–	–	–	–	–	–
Cc1ccc(C)c(NC(=O)c2ccc3c(c2)CCN3S(C)(=O)=O)c1	–	–	–	–	–	–
Cc1ccc2nc(CCc3nc4ccc(C)cc4[nH]3)[nH]c2c1	–	–	14	–	–	–
Cc1occc1C(=O)N1CCN(S(=O)(=O)c2ccccc2)CC1	–	–	–	–	–	–
COc1cccc(OC)c1OCCCc1c(C)n[nH]c1C	–	–	29	–	–	–
Clc1cccc(C2CCN(Cc3nc(COc4ccccc4)no3)C2)c1 (stereo not drawn)	–	–	–	–	–	–
CCOC(=O)C1(C)CCCCN1C(=O)c1cccnc1 (stereo not drawn)	–	–	19	–	–	–
NC(=O)CC[C@@H]1NC(=O)[C@H](CO)NC(=O)c2cc([N+](=O)[O-])cc(I)c2OCC[C@@H](C(N)=O)NC1=O	–	–	–	–	–	–
COC(=O)[C@H]1C[C@H]2[C@@H]3CC[C@H]4C[C@@H](OC)CC[C@]4(C)[C@H]3CC[C@]2(C)[C@@]2(CCCO2)O1	–	–	–	–	–	–
C#CC[N+](C)(C)CCCCCCCCCC	–	–	–	–	–	–
CC1Sc2ccc(S(=O)(=O)N3CCC(C(=O)Nc4ccc(Cl)cc4)CC3)cc2NC1=O (stereo not drawn)	33.1	–	–	–	30.0	–
